Assay results from publication PMC6060173 (The Lancet. Infectious Diseases, 2018).
Like-named read-outs stand apart in the source and are kept apart here.

Legend:
[1] = 12-lead and Holter ECG safety analysis in malaria patients; assay type: in vivo, human
Summary of the method: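 Adults with uncomplicated malaria (18–70 years, 45–90 kg) received one oral dose of the test compound in suspension, ideally fasted. QT interval was corrected by Fridericia (QTcF) and compared with baseline. PR and QRS intervals were also recorded during the study.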

P falciparum [2] = settings: for a 60 kg patient; cited from earlier work
[3] = tested on: P. falciparum Dd2 B2 clone; settings: dhodh Gly181Cys mutation; cited from earlier work
Plasmodium vivax [4] = assay: Gametocytaemia by microscopy; assay type: in vivo; settings: cohort 2b, P vivax, 600 mg
Summary of the method: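 Patients with P vivax malaria received one oral dose of the test compound: 400 mg in cohort 1b or 600 mg in cohort 2b. Gametocytaemia was assessed by microscopy throughout the 28-day follow-up. The measure was conversion from microscopy-negative at the start of treatment to gametocyte-positive.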

[5] = cited from earlier work
[6] = tested on: Plasmodium falciparum DHODH; settings: cited from earlier work
Plasmodium falciparum [7] = assay: Asexual parasite clearance parameters; assay type: in vivo; settings: P falciparum
Summary of the method: (§1)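 Parasitaemia was counted by microscopy before one oral dose of the test compound and every 4 h over days 0–3. If two consecutive negative readings were not reached, the stay was extended to 7 days with counts every 6 h until clearance. Clearance kinetics, including lag time before parasite decline, followed WWARN statistical procedures. Kaplan-Meier analyses used a modified ITT population.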

P falciparum [8] = settings: single dose of 400 mg administered 1 day before parasite challenge; cited from earlier work
[9] = tested on: P falciparum and P vivax field isolates; settings: ex-vivo; cited from earlier work
[10] = Adverse events in malaria patients; assay type: in vivo, human
Summary of the method: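 Patients received one oral dose of the test compound in suspension: 400 or 250 mg for P falciparum, and 400, 600 or 800 mg for P vivax. They were kept in clinic with checks every 4 h over days 0–3. Safety follow-up lasted 35 days. Safety was analysed in all patients who received at least one dose.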

PvDHODH enzyme = settings: truncated recombinant enzymes; cited from earlier work
Plasmodium falciparum [11] = assay: Phase 2a single-dose efficacy: PCR-adjusted ACPR, thick blood smear microscopy; assay type: in vivo; settings: P falciparum
Summary of the method: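 P falciparum patients (1000–35 000 asexual parasites per μL) received one oral dose of 400 or 250 mg. Treatment failure was read by thick blood smear microscopy; the first cohort initially used quantitative PCR. PCR adjustment distinguished recrudescence from new infection. ACPR was scored at days 14 and 28. ITT included all dosed patients; per-protocol excluded those who vomited, took other medication, had protocol violations or lacked data.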

Plasmodium vivax [12] = assay: Asexual parasite clearance parameters; assay type: in vivo; settings: P vivax
Summary of the method: as §1

P. falciparum = assay: MIC/MPC estimate from nadir of parasitaemia in recrudescing patients; assay type: in vivo, Plasmodium falciparum; settings: 400 mg
Plasmodium vivax [13] = assay: Phase 2a single-dose efficacy: crude cure, thick blood smear microscopy; assay type: in vivo
Summary of the method: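 P vivax patients (1000–35 000 asexual parasites per μL) received one oral dose of 400, 600 or 800 mg. Crude cure meant clearance of asexual parasites within 7 days with no later recurrence, read by thick smear microscopy without PCR adjustment. It was scored at day 14, and cure at day 28. Rescue treatment was given if parasites remained at day 7. Analysis used ITT and per-protocol populations.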

[14] = Pharmacokinetics in malaria patients; assay type: in vivo, human
Summary of the method: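 A further sample was taken on day 5 or 7, depending on day-3 parasitaemia. Later samples were taken on days 10–11, 14, 17–18, 21, 24–25, 28 and 35. Parameters were AUC0-t, AUC0-168, AUC0-inf, Cmax, tmax, t1/2, C168h and λinf.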

[15] = cohort 1a (n=13), P falciparum, 400 mg
[16] = cohort 1b (n=5), P vivax, 400 mg
[17] = cohort 2a (n=11), P falciparum, 250 mg
[18] = cohort 2b (n=9), P vivax, 600 mg
[19] = cohort 3b (n=7), P vivax, 800 mg

## Cc1cc(Nc2ccc(S(F)(F)(F)(F)F)cc2)n2nc(C(C)(F)F)nc2n1 [DSM265]
[1]; in a few patients
  values for QTcF recorded: 450 to 500 ms
[1]; more patients with P falciparum than P vivax
  QTcF changes from baseline: 30 to 60 ms
P falciparum [2]
  predicted efficacious single curative dose: 340 mg
[3]
  reduction in potency: 26 times
Plasmodium vivax [4]
  patients negative for gametocytaemia at baseline who became positive: 13%
[5]; after a single oral dose in the range of 200–400 mg
  duration of effectiveness (pharmacokinetic profile): more than 8 days
[5]; healthy participants, single doses of ≤1200 mg
  tolerability: generally well tolerated
[6]
  in-vitro selectivity for Plasmodium falciparum DHODH over its human ortholog: very high
Plasmodium falciparum [7]; cohort 1a, 400 mg, 8 profiles analysed
  Profiles with lag: 4
Plasmodium falciparum [7]; cohort 2a, 250 mg, 7 profiles analysed
  Profiles with lag: 5
P falciparum [8]
  protection from infection: complete protection
[9]
  efficacy for P falciparum compared with P vivax: five-times better
[10]; all 45 patients
  patients with headache: 40%
  patients with pyrexia: 44%
[10]; all patients
  abnormal haematology laboratory results considered clinically significant: No patients
  treatment-related serious adverse events or adverse events leading to study discontinuation: no patients
[10]; [15]
  Adverse event of special interest: 2 (15%) number of patients (%)
  Any adverse event: 10 (77%) number of patients (%)
  Serious adverse event: 0 number of patients (%)
  Severe adverse event: 0 number of patients (%)
  Treatment-related adverse event: 3 (23%) number of patients (%)
[10]; [16]
  Adverse event of special interest: 0 number of patients (%)
  Any adverse event: 4 (80%) number of patients (%)
  Serious adverse event: 0 number of patients (%)
  Severe adverse event: 1 (20%) number of patients (%)
  Treatment-related adverse event: 1 (20%) number of patients (%)
[10]; [17]
  Adverse event of special interest: 3 (27%) number of patients (%)
  Any adverse event: 7 (64%) number of patients (%)
  Serious adverse event: 1 (9%) number of patients (%)
  Severe adverse event: 2 (18%) number of patients (%)
  Treatment-related adverse event: 2 (18%) number of patients (%)
[10]; [18]
  Adverse event of special interest: 1 (11%) number of patients (%)
  Any adverse event: 7 (78%) number of patients (%)
  Serious adverse event: 0 number of patients (%)
  Severe adverse event: 0 number of patients (%)
  Treatment-related adverse event: 0 number of patients (%)
[10]; [19]
  Adverse event of special interest: 0 number of patients (%)
  Any adverse event: 6 (86%) number of patients (%)
  Serious adverse event: 0 number of patients (%)
  Severe adverse event: 0 number of patients (%)
  Treatment-related adverse event: 0 number of patients (%)
[10]; single oral dose 250-800 mg, all patients
  tolerability: well tolerated
PvDHODH enzyme
  IC50 for the PvDHODH enzyme relative to PfDHODH: two times higher
Plasmodium falciparum [11]; 250 mg, ITT
  patients achieving ACPR at day 28: 55%
  patients achieving PCR-adjusted ACPR at day 14: 73%
Plasmodium falciparum [11]; 250 mg, per-protocol
  patients achieving ACPR at day 28: 60%
  patients achieving PCR-adjusted ACPR at day 14: 80%
Plasmodium falciparum [11]; 400 mg single oral dose, per-protocol
  patients achieving PCR-adjusted ACPR at day 14: 100%
Plasmodium falciparum [11]; 400 mg, ITT
  patients achieving ACPR at day 28: 69%
  patients achieving PCR-adjusted ACPR at day 14: 85%
Plasmodium falciparum [11]; 400 mg, per-protocol
  patients achieving ACPR at day 28: 89%
Plasmodium vivax [12]; cohort 1b, 400 mg, 4 profiles analysed
  Profiles with lag: 3
Plasmodium vivax [12]; cohort 2b, 600 mg, 9 profiles analysed
  Profiles with lag: 3
Plasmodium vivax [12]; cohort 3b, 800 mg, 6 profiles analysed
  Profiles with lag: 1
P. falciparum
  estimated duration of exposure greater than the minimum parasiticidal concentration: around 10 days
Plasmodium vivax [13]; P vivax, 400 mg, ITT (five patients)
  patients achieving crude cure at day 14: none
Plasmodium vivax [13]; P vivax, 400 mg, per-protocol (four patients)
  patients achieving crude cure at day 14: none
Plasmodium vivax [13]; P vivax, 600 mg, ITT
  patients achieving crude cure at day 14: 33%
Plasmodium vivax [13]; P vivax, 600 mg, per-protocol
  patients achieving crude cure at day 14: 50%
Plasmodium vivax [13]; P vivax, 800 mg, ITT
  patients achieving crude cure at day 14: 14%
Plasmodium vivax [13]; P vivax, 800 mg, per-protocol
  patients achieving crude cure at day 14: 25%
Plasmodium vivax [13]; P vivax, all doses
  patients achieving a cure at day 28: No patients
Plasmodium vivax [13]; within the first 100 h, doses of 600 mg and 800 mg
  P vivax clearance: 99–100%
[14]; P falciparum patients, 250 mg or 400 mg
  dose proportionality based on Cmax and AUC0-∞: dose proportional
[14]; P vivax patients, 400 mg to 800 mg
  dose proportionality of exposure: slightly subproportional
[14]; human, plasma, oral, tmax, seen for the other patients
  Tmax: 6 to 8 h

## Cc1cc(Nc2ccc(C(F)(F)F)nc2)n2nc(C(C)(F)F)nc2n1 [DSM421, reference compound]
[9]
  efficacy for P falciparum compared with P vivax: equal efficacy
